We go through five compounds from ChEMBL document CHEMBL2390941 (Bioorg Med Chem Lett, 2013).

Values after ≈ are worked out from the molar mass of the structure shown. Active and inactive are the calls of the source. The rule behind the calls is not given here. Where only a bound is given, the exact number is not on record here.

The subject of data set [1] is Plasmodium falciparum. Kind of data set: Antiplasmodial activity against blood stage of drug-resistant Plasmodium falciparum TM91C235. Format: functional. In a few lines:
(§1)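 Blood-stage parasites tested in a dose-response growth inhibition assay; values reported in ng/ml.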

Data set [2] relates to Plasmodium falciparum. Kind of data set: Antiplasmodial activity against blood stage of drug-sensitive Plasmodium falciparum D6. It counts as functional. The procedure, abridged: as §1
For data set [3], the target named is T1, Enoyl-acyl carrier reductase (Toxoplasma gondii, UniProt Q6UCJ9).
T1 sequence (Q6UCJ9 whole entry): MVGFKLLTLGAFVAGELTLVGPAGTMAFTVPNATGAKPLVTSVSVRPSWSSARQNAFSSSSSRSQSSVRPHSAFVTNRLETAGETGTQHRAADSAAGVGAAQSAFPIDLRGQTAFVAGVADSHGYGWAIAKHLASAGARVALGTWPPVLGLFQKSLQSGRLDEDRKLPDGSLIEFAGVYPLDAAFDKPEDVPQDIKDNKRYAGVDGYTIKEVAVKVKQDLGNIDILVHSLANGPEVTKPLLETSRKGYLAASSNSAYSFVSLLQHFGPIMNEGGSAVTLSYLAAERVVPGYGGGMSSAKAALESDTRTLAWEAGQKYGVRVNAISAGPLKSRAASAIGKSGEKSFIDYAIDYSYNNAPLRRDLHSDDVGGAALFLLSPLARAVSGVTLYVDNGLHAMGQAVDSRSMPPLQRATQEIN
Kind of data set: Inhibition of Toxoplasma gondii enoyl acyl-carrier protein reductase.

Data set [4] addresses T2, Enoyl-acyl carrier reductase (Toxoplasma gondii) (UniProt Q6UCJ9).
T2 sequence (whole entry): T1 sequence (Q6UCJ9 whole entry)
Nature of the data set: Inhibition of Toxoplasma gondii enoyl acyl-carrier protein reductase at 1 uM.

In the next data set the test system is HFF. Nature of the data set: Cytotoxicity against HFF after 72 hrs by WST-1 assay. Format: cell-based. The following applies: human. The procedure, abridged:
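Uninfected human foreskin fibroblast host cells were incubated with compounds for 72 h. Viability was then assessed by WST-1 staining. The effect of DMSO levels in the culture medium was assessed alongside.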
Background: Tetrazolium dyes change colour on reduction, which living cells bring about.

The subject of data set [5] is Toxoplasma gondii. Kind of data set: Antiparasitic activity against tachyzoite of Toxoplasma gondii RH expressing yellow fluorescent protein infected in human foreskin fibroblasts after 72 hrs by bacterial beta-galactosidase reporter gene assay. Format: functional.
Data set [6] deals with Toxoplasma gondii. Kind of data set: Antiparasitic activity against tachyzoite of Toxoplasma gondii RH expressing yellow fluorescent protein infected in human foreskin fibroblasts after 72 hrs by fluorescence assay.

For orientation: IC50 means the concentration needed to halve the response being measured. The low end stands for greater potency, the high end for weaker potency. What is called inhibition is the drop in the measured response relative to a control, in per cent. Read a high inhibition as strong suppression. What is called MIC50 is the lowest concentration that inhibits either 50% of growth or 50% of the strains tested, depending on the study. A lower MIC50 goes with greater potency. As to `CCCc1cc(-c2ccc(Oc3ccc(C#N)cc3O)c(Cl)c2)no1`, the result in the data set on Plasmodium falciparum [1] was inactive. Also, the Activity is greater than 2440 ng/mL in the data set with Plasmodium falciparum [2] and greater than 10 µM with HFF. The IC50 in data set [3] was found to be 0.029 µM. The inhibition in data set [4] was 94%. This compound also yielded an MIC50 against Toxoplasma gondii [5] of 4 µM (≈ 1.42 µg/mL).

As for `Cc1cc(C(=O)NCc2ccc(Oc3ccc(Cl)cc3Cl)c(O)c2)no1`, half-maximal inhibition in data set [3] (IC50) was put at 0.019 µM.

In the case of `CCCc1cc(-c2ccc(Oc3ccc(CNC(=O)c4cc(C)on4)cc3O)c(Cl)c2)no1`, the Activity in the data set with Plasmodium falciparum [2] is greater than 10000 ng/mL; with HFF, greater than 10 µM. Further, the IC50 in data set [3] came out at 0.137 µM. For the same compound, in data set [4], the inhibition worked out at 89%. This compound had an MIC50 with Toxoplasma gondii [6] of 4 µM (≈ 1.87 µg/mL).

As for `Oc1cc(Cl)ccc1Oc1ccc(Cl)cc1Cl` [TRICLOSAN], the outcome in the data set on Plasmodium falciparum [1] and with Plasmodium falciparum [2] was inactive. Further, the inhibition in data set [4] was found to be 98%. Moreover, in the data set on HFF, the Activity is greater than 10 µM. In the data set on Toxoplasma gondii [6], the MIC50 worked out at 5 µM (≈ 1.45 µg/mL).

For the compound `N#Cc1ccc(Oc2ccc(-c3cc(CCO)on3)cc2Cl)c(O)c1`, the values for the Activity in the data set on Plasmodium falciparum [2] and with HFF were greater than 10000 ng/mL and greater than 10 µM, respectively. Further, half-maximal inhibition in data set [3] (IC50) required 0.034 µM. In data set [4], the inhibition amounted to 94%. The compound further displayed an MIC50 against Toxoplasma gondii [5] of 8 µM (≈ 2.85 µg/mL).
